According to ChEMBL document CHEMBL4513216, “Probing the Open Global Health Chemical Diversity Library for Multistage-Active Starting Points for Next-Generation Antimalarials” (ACS Infect Dis, 2020):

Assay: Toxicity liver stage against HepG2, at 10uM
Assay type: cell-based
Design: test concentration 10 uM, cell line HepG2-A16-CD81EGFP
Conditions: human, HepG2-A16-CD81EGFP cells; read-out: INHIBITION
Summary of the method: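 Uninfected HepG2-A16-CD81EGFP cells, 3 × 10^3 per well, 1536-well, plated on prespotted compound at 10 μM final, parasite-free screening media added to match infected plates; puromycin 10 μM positive, DMSO 0.5% negative; run in parallel with 48 h PbLuc assay at 37 °C, 5% CO2; viability by CellTiter-Glo luminescence, normalized to controls.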

Cc1nccc(-c2cccc(NCc3nc(C(C)C)no3)c2)n1
cytotoxicity at 10 µM: 5.75%

CN(C)CCN(C)C[C@H]1CN2CC[C@H]1C[C@@H]2CNC(=O)Nc1ccsc1
cytotoxicity at 10 µM: 9.53%

CN1C(=O)CO[C@H](c2ccc(NC(=O)c3cccnc3)cc2)[C@H]1CO
cytotoxicity at 10 µM: 6.15%

CCC(CNC(=O)C1CC1)(OC)c1ccccc1 (stereo not given)
cytotoxicity at 10 µM: -4.34%

CCN1CCc2c(c(COC)nn2C)C1
cytotoxicity at 10 µM: 5.09%

CN1C(=O)CCCC12CCCN(C(=O)c1ccoc1)C2 (stereo not given)
cytotoxicity at 10 µM: -4.04%

Cc1csc(CN2CC[C@H]3C(=O)N(c4cccnc4)CCO[C@H]3C2)n1
cytotoxicity at 10 µM: 6.31%

COCCNC(=O)c1nc2c(s1)CCCN2Cc1ccccc1
cytotoxicity at 10 µM: 12.6%

O=C(c1nc2c(s1)CCCN2CC1CC1)N1CCOCC1
cytotoxicity at 10 µM: 11.2%

O=C(c1ccno1)N1CCC2(CC(=O)N(c3ccc4c(c3)OCO4)C2)C1 (stereo not given)
cytotoxicity at 10 µM: 9.82%

Cn1cccc1C(=O)N1CCC2(CCCN2S(C)(=O)=O)CC1
cytotoxicity at 10 µM: 5.13%

CCS(=O)(=O)N1CCCC2(COCCN(c3nncs3)C2)C1 (stereo not given)
cytotoxicity at 10 µM: 7.77%

CC(C)COCC1CN(Cc2cnn(C)c2)Cc2ncn(C)c21 (stereo not given)
cytotoxicity at 10 µM: 0.588%

Cn1cc(CN2C[C@@H]3COC[C@]3(C(=O)NCc3cccs3)C2)cn1
cytotoxicity at 10 µM: 7.22%

Cn1cc(N2CC3(CCN(S(=O)(=O)C4CC4)C3)CC2=O)cn1 (stereo not given)
cytotoxicity at 10 µM: -9.82%

Nc1ncc(-c2ccc(F)cc2)c(C2CCCNC2)n1 (stereo not given)
cytotoxicity at 10 µM: 0.109%

O[C@@H]1C[C@H]2CN(Cc3ccccc3Cl)[C@H](Cc3ccccc3)CN2C1
cytotoxicity at 10 µM: -2.51%

CN(C)C(=O)C1(c2cnccn2)CCCN1C(=O)Cc1ccccc1 (stereo not given)
cytotoxicity at 10 µM: 0.225%

CCn1cc(CN2CCN(CC(O)c3ccc(C)cc3C)CC2)c(C)n1 (stereo not given)
cytotoxicity at 10 µM: -0.664%

Cc1nc2ccc(C(=O)N3C[C@@H](O)[C@H](N4CCCC4)C3)cc2[nH]1
cytotoxicity at 10 µM: -8.66%

NCc1cnn(-c2ccccc2C(=O)NCc2ccccc2Cl)c1
cytotoxicity at 10 µM: -3.52%

COCCC(=O)N1CCCC(c2nc(O)cc(-c3ccncc3)n2)C1 (stereo not given)
cytotoxicity at 10 µM: -24.9%

c1cnc(-c2cnc(N3CCSCC3)nc2C2CCCO2)cn1 (stereo not given)
cytotoxicity at 10 µM: 4.4%

Cc1cccc(-n2cnc(Cl)c2CO)c1
cytotoxicity at 10 µM: -11.8%

CC1(C)COCCN1C(=O)c1ccc(Cn2cncn2)cc1
cytotoxicity at 10 µM: -5.85%

CS(=O)(=O)N1CCC(C(=O)Nc2nnc(C(F)(F)F)[nH]2)CC1
cytotoxicity at 10 µM: 9.52%

CCOC(C)C(=O)Nc1cc(S(=O)(=O)NC2CC2)ccc1F (stereo not given)
cytotoxicity at 10 µM: -7.51%

CC(=O)N1CCC(Oc2ccc(C#N)cc2)CC1
cytotoxicity at 10 µM: -83.4%

CC(C)(C)c1nnc(CSc2ccccn2)o1
cytotoxicity at 10 µM: 5.23%

O=C(O)CCc1ccc(S(=O)(=O)Nc2cnn(CC(F)(F)F)c2)cc1
cytotoxicity at 10 µM: -7.52%

CCN(C(=O)Cc1ccc(NCc2nccn2C)cc1)c1ccccc1
cytotoxicity at 10 µM: -2.09%

CC(=O)NC1CCN(C(=O)Nc2cccc(SC(F)F)c2)CC1
cytotoxicity at 10 µM: -0.598%

Cc1cccc(C(=O)N(CC(=O)O)CC(C)C)c1
cytotoxicity at 10 µM: -14.3%

CCNC(=O)C1CCN(Cc2ccccc2OCC(F)(F)F)CC1
cytotoxicity at 10 µM: -3.03%

COc1cc(CNC(=O)c2csc(Br)c2)ccn1
cytotoxicity at 10 µM: -5.76%

Cn1c(NC(=O)CNC(=O)C2CCCC2)nc2cc(Cl)ccc21
cytotoxicity at 10 µM: -4.53%

CN(CC(=O)N1CCCC1c1noc(C2CC2)n1)S(C)(=O)=O (stereo not given)
cytotoxicity at 10 µM: -8.2%

O=C(Cn1cccn1)NCC(c1cccs1)N1CCCC1 (stereo not given)
cytotoxicity at 10 µM: 11.9%

CS(=O)(=O)NCCC1CCCCN1C(=O)NCCc1ccccc1 (stereo not given)
cytotoxicity at 10 µM: -6%

CCOC(C)c1noc(CN2CCN(CC3CCCC3)CC2)n1 (stereo not given)
cytotoxicity at 10 µM: -13.2%

CC(NC(=O)c1sccc1C1CC1)c1ccc2c(c1)CC(=O)N2 (stereo not given)
cytotoxicity at 10 µM: 1.66%

O=C(CC1CCCO1)Nc1ccn(Cc2cccc3cccnc23)n1 (stereo not given)
cytotoxicity at 10 µM: 2.17%

CCC(C)(C)NC(=O)Nc1nnc(-c2ccccn2)s1
cytotoxicity at 10 µM: 6.39%

N#CCCN(c1ccc(F)cc1)S(=O)(=O)CC1CCCCO1 (stereo not given)
cytotoxicity at 10 µM: 5.65%

CSc1nc(C2CC2)nc(C)c1C(=O)NCc1cc(C)on1
cytotoxicity at 10 µM: -11.7%

CCN(Cc1noc(C(C)(C)C)n1)Cc1ccc(C#N)cc1F
cytotoxicity at 10 µM: -4.45%

Cc1noc(C)c1CN(C)Cn1c(=O)n(C)c2ccccc21
cytotoxicity at 10 µM: 5.25%

COc1ccc2c(c1)CCCN2C(=O)NCCc1cnn(C)c1
cytotoxicity at 10 µM: -6.94%

CC(Cn1cccn1)NS(=O)(=O)Cc1ccccc1 (stereo not given)
cytotoxicity at 10 µM: 6.8%

Cc1cnn(CC2CCCN2Cc2cc(=O)n3ccccc3n2)c1 (stereo not given)
cytotoxicity at 10 µM: -1.61%

OC1CCN(Cc2cc3c(cc2Br)OCCO3)CC1
cytotoxicity at 10 µM: 7.73%

Cc1nn(C)c2sc(C(=O)N3CCCC(n4ccnc4C)C3)cc12 (stereo not given)
cytotoxicity at 10 µM: -10%

O=C(c1cscn1)N1CCC2(CCN(Cc3nccs3)C2)CC1
cytotoxicity at 10 µM: 1.8%

O=C1CCC2(CCOC2)CN1Cc1nc2ccc(Cl)cc2[nH]1 (stereo not given)
cytotoxicity at 10 µM: 1.9%

COc1cc(N2CCCC(c3ncc[nH]3)C2)ncn1 (stereo not given)
cytotoxicity at 10 µM: 3.47%

Cc1nn(C)cc1CN(C)c1nccc(-c2cn(C)nc2C)n1
cytotoxicity at 10 µM: 20.2%

CN(C(=O)CC1=CCCCC1)C1CCCN(C2Cc3ccccc3C2)C1 (stereo not given)
cytotoxicity at 10 µM: -0.296%

CCOc1ccnc(N2CCN(Cc3ncccc3C)CC2)n1
cytotoxicity at 10 µM: -7.32%

CCO[C@H]1CN(C)C[C@@H]1NC(=O)c1cc(C)nc2ccc(C)cc12
cytotoxicity at 10 µM: 4.15%

CCCc1ccc(CN2CCN(C(=O)NCC)[C@H]3CS(=O)(=O)C[C@H]32)o1
cytotoxicity at 10 µM: 2.71%

COc1ccc(F)cc1NC(=O)NCC1(CN2CCOCC2)CC1
cytotoxicity at 10 µM: 3.18%

COCCC1(C(=O)O)CCCN(CCOCc2ccccc2)C1 (stereo not given)
cytotoxicity at 10 µM: -12.3%

Cc1nc(N2CCC(O)(c3ccccc3)CC2)c2c(C)nn(C)c2n1
cytotoxicity at 10 µM: 1.22%

CC(C)C[C@@H](CO)n1cc(-c2cncnc2)nn1
cytotoxicity at 10 µM: -0.268%

CC(C)[C@H]1CN(Cc2ccccn2)C[C@@H]1NC(=O)CCS(C)(=O)=O
cytotoxicity at 10 µM: -7.04%

CN(C)[C@H]1CN(C(=O)CCCc2ccc(F)cc2)C[C@@H]1C1CC1
cytotoxicity at 10 µM: -3.01%

CSCCCN1CCn2nc(CNC(=O)N(C)C)cc2C1
cytotoxicity at 10 µM: -2.66%

O=C1CC2(CCCC2)CC(=O)N1Cc1nccs1
cytotoxicity at 10 µM: 3.16%

Cc1ccccc1Oc1ncccc1CNC1CCC1
cytotoxicity at 10 µM: -1.27%

O=C(c1ccc(O)c(Cl)c1)N1C[C@@H](CN2CCCCCC2)[C@@H](CO)C1
cytotoxicity at 10 µM: 1.89%

CNc1ccnc(NCCC(=O)Nc2ccccc2C)n1
cytotoxicity at 10 µM: -1.53%

CC(c1ccncn1)N(C)Cc1cc(O)c2cc(F)ccc2n1 (stereo not given)
cytotoxicity at 10 µM: -2%

N#CC1CCN(C(=O)CN2CC(c3ccccc3)CC2=O)CC1 (stereo not given)
cytotoxicity at 10 µM: -0.745%

Cc1cc2nc(C(C)C)cc(NCC(c3ccccn3)N(C)C)n2n1 (stereo not given)
cytotoxicity at 10 µM: -1.63%

CC(CN1CCOCC1)NCc1nncn1C1CCCCC1 (stereo not given)
cytotoxicity at 10 µM: 1.52%

CC(=O)N1CCN(c2cc(-c3ccccc3)nc3c(C)c(C)nn23)CC1
cytotoxicity at 10 µM: -13.1%

CSCC(=O)N1CCCC(c2cc(C)[nH]n2)C1 (stereo not given)
cytotoxicity at 10 µM: -11.3%

Cc1cnn(C2CCCN(C(=O)c3ccccc3-n3cnnn3)C2)c1 (stereo not given)
cytotoxicity at 10 µM: -6.92%

COC(=O)c1cccn1C1CCN(C(=O)c2cn[nH]c2C)CC1
cytotoxicity at 10 µM: -7.64%

CCOc1nnc(CN2CCC(N(C)Cc3noc(C)n3)C2)s1 (stereo not given)
cytotoxicity at 10 µM: -7.3%

CC(C)c1nccn1C1CCCN(C(=O)c2cnn(C)c2C2CC2)C1 (stereo not given)
cytotoxicity at 10 µM: -5.5%

Cc1cc(C)c(CNC(=O)NCC(O)c2cccc(F)c2)c(=O)[nH]1 (stereo not given)
cytotoxicity at 10 µM: -4.37%

O=C(CCN1C(=O)CCC1=O)Nc1cnn(-c2ccccc2Cl)c1
cytotoxicity at 10 µM: -9.56%

CCOc1cc(C(=O)N2CCCC(n3cncn3)C2)ccc1C (stereo not given)
cytotoxicity at 10 µM: -4.35%

CCOc1cccc2c1OCC(C(=O)NS(=O)(=O)Cc1ccccc1)=C2
cytotoxicity at 10 µM: -7.22%

COc1ccc(C(=O)N2CCCC(C)C2)cc1F (stereo not given)
cytotoxicity at 10 µM: -11.6%

Cc1ccc(OCC(O)CN2CCC(Cn3cccn3)CC2)cc1 (stereo not given)
cytotoxicity at 10 µM: -16%

CC(C)N1CCC2(CC1)C(=O)N(c1cccnc1)c1ccc(F)cc12
cytotoxicity at 10 µM: 12.4%

Cc1cc(C[C@@H]2COC[C@H]2NCc2ccc(C(C)C)cc2)on1
cytotoxicity at 10 µM: -30.4%

Cc1cc(C)nc(Nc2cccc(C3CCCN(C)C3)n2)n1 (stereo not given)
cytotoxicity at 10 µM: -4.45%

CC(C)N(C)Cc1cnc2n1CCN(Cc1ccco1)C2
cytotoxicity at 10 µM: 2.22%

CC(C)NC(=O)N1CCC2(C1)CN(c1ccsc1)C(=O)CN2C (stereo not given)
cytotoxicity at 10 µM: 1.18%

COc1c(CNCc2nnc3n2CCCCC3)c(C(C)C)nn1C
cytotoxicity at 10 µM: 11.5%

CCN1CCC12CCN(C(=O)c1cc(C)on1)C2 (stereo not given)
cytotoxicity at 10 µM: 5.71%

Cn1cc(CN2CCCC23CCN(C(=O)c2cccs2)CC3)cn1
cytotoxicity at 10 µM: 2.17%

Cc1ccc(CN2Cc3nnn(C)c3C(COCc3ccccc3)C2)o1 (stereo not given)
cytotoxicity at 10 µM: 5.44%

COc1cccc(CN(Cc2ncc[nH]2)Cc2ccco2)c1
cytotoxicity at 10 µM: -8.01%

CN(C)c1nc(N2CCCC2)nc2c1CCN(C(=O)c1ccco1)CC2
cytotoxicity at 10 µM: 14.4%

COc1ncccc1CN1Cc2nnn(C)c2C(COCC2CC2)C1 (stereo not given)
cytotoxicity at 10 µM: 12.4%

CN(C)C(=O)CN1CCC2(CCN(CC3CC3)CC2)C1=O
cytotoxicity at 10 µM: -3.69%

O=C(c1ccno1)N1CC[C@@H]2O[C@@H](COCCN3CCCC3)CC[C@@H]21
cytotoxicity at 10 µM: 0.925%

CN1[C@H](Cn2cccn2)C[C@@H]2CN(Cc3cccs3)CC[C@@H]21
cytotoxicity at 10 µM: 11.9%

O=C1C[C@H]2[C@H](CCN2Cc2ccccn2)N1CC1CC1
cytotoxicity at 10 µM: 5.8%

CC1=N[C@@]2(CC[C@@H]3CN(Cc4ccccc4C)C[C@@H]32)C(=O)N1CC1CC1
cytotoxicity at 10 µM: -2.6%

COc1ccc(CN2C[C@@H]3OCCN(CC4CCCO4)[C@@H]3C2)cc1 (stereo not given in full)
cytotoxicity at 10 µM: -0.851%

Cc1cccc(C(=O)N2C[C@@H](OCc3cccnc3)[C@H]3OCCC[C@@H]32)n1
cytotoxicity at 10 µM: -1.75%

OCCN1CCC2(CCc3cc(-c4ccoc4)ccc32)CC1
cytotoxicity at 10 µM: -0.582%

CN(C)C(=O)NCc1ncn2c1CN(Cc1ccco1)CCC2
cytotoxicity at 10 µM: 8.22%

CN(C)C(=O)N1C[C@H]2CC[C@@H](C1)N(Cc1nnc(C3CC3)o1)C2
cytotoxicity at 10 µM: 0.266%

CSc1ccccc1CN1C[C@H]2CC[C@@H](C1)N(CC1CC1)C2=O
cytotoxicity at 10 µM: -4.81%
